The test system of data set [1] is Mus musculus. The data set can be described thus: Neuroprotective activity in substantia nigra of C57Bl/6 mouse neurogenesis model assessed as protection from MPTP-induced cell death in mature neurons at 5 mg/kg/day, ip bid administered for 21 days by immunohistochemical analysis relative to vehicle-treated control. In kind it is functional, organism-based. The gist of the method:
(§1)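 MPTP model in adult male C57Bl/6 mice, individually housed 1 week. MPTP free base 30 mg/kg/day IP for 5 days. From day 6 (24 h after the last MPTP dose), compound or vehicle given IP twice daily for 21 days. Mice were then perfused with 4% paraformaldehyde. SNc sectioned at 30 μm intervals and every fourth section stained for TH (DAB, hematoxylin counterstain). TH+ cells counted blinded; mean ± SEM, compared with vehicle + MPTP.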

The test system of data set [2] is Mus musculus. As to the kind of experiment: Neuroprotective activity in wild type C57BL/J6 mouse assessed as survival of newborn hippocampal neurons at 10 uM, icv administered for 7 days by BrdU staining-based immunohistochemical analysis relative to vehicle-treated control. In kind it is functional, organism-based. The gist of the method:
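Adult (12 week old) C57BL/J6 mice, environmentally deprived; compound infused via osmotic minipump into left lateral ventricle at 0.5 μL/h for 7 days. BrdU IP 50 mg kg–1 day–1 for 6 days during infusion; perfusion 24 h after last BrdU. BrdU+ cells in SGZ/dentate gyrus of contralateral hemisphere counted in every fifth 40 μm section, normalized to dentate gyrus volume; mean ± SEM.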

The test system of data set [3] is Mus musculus. The data set can be described thus: Neuroprotective activity in substantia nigra of C57Bl/6 mouse neurogenesis model assessed as protection from MPTP-induced cell death in mature neurons at 10 mg/kg/day, ip bid administered for 21 days by immunohistochemical analysis relative to vehicle-treated control. In kind it is functional. The settings on record: route intraperitoneal. The gist of the method: as §1

In data set [4] the test system is Mus musculus. The data set can be described thus: Toxicity in C57Bl/6 mouse assessed as effect on behavior up to 40 mg/kg/day, ip bid administered for 21 days. Format: organism-based. On the set-up: route intraperitoneal. The settings on record: in vivo, 504 h.
Data set [5] has as its system Mus musculus. As to the kind of experiment: Toxicity in C57Bl/6 mouse assessed as effect on weight up to 40 mg/kg/day, ip bid administered for 21 days. Format: organism-based. On the set-up: route intraperitoneal. Conditions: in vivo, 504 h.
For a further data set, the target named is Translocator protein (Homo sapiens, UniProt P30536). The data set can be described thus: Inhibition of TSPO (unknown origin).
For data set [6], the system named is Mus musculus. As to the kind of experiment: Toxicity in C57Bl/6 mouse assessed as effect on appearance up to 40 mg/kg/day, ip bid administered for 21 days. In kind it is organism-based. Conditions: in vivo, 504 h. The arrangement: route intraperitoneal.
In data set [7] the test system is Mus musculus. As to the kind of experiment: Neuroprotective activity in wild type C57BL/J6 mouse assessed as survival of newborn hippocampal neurons at 0.1 to 10 uM, icv administered for 7 days by BrdU staining-based microscopy relative to vehicle-treated control. Format: functional, organism-based. The procedure, abridged:
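Adult (12-week) wild-type C57BL/J6 mice. Compound infused ICV into the left lateral ventricle by osmotic minipump at 0.5 μL/h for 7 days, with BrdU 50 mg/kg/day IP for 6 days. Perfused 24 h after the last BrdU dose. BrdU antigen unmasked (formamide/SSC at 65 °C, then 2 M HCl); anti-BrdU staining. BrdU+ cells in the contralateral dentate gyrus SGZ counted in every fifth 40 μm section and normalised to dentate gyrus volume.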
For orientation: Dividing cells build labelled thymidine or BrdU into new DNA.

Calls of active or inactive are those of the source. The rule behind the calls is not given here.

This note sets out measurements from ChEMBL document CHEMBL3259666, “Discovery of a neuroprotective chemical, (S)-N-(3-(3,6-dibromo-9H-carbazol-9-yl)-2-fluoropropyl)-6-methoxypyridin-2-amine [(-)-P7C3-S243], with improved druglike properties” (J Med Chem, 2014).

Chain of Translocator protein (P30536 whole entry): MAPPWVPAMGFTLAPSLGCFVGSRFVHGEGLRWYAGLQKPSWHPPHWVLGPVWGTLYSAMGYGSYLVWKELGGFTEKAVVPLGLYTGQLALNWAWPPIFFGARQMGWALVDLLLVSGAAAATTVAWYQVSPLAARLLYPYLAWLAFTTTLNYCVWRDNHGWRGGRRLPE

One may read the IC50 as the midpoint of a concentration-inhibition curve. As to `COc1cccc(NCC(F)Cn2c3ccc(Br)cc3c3cc(Br)ccc32)c1` (configuration not stated), the result with Mus musculus [1] and in the data set on Mus musculus [2] was Active. Also, the Activity with Mus musculus [3] is reported as 75%; in the data set with Mus musculus [4] it was “Non-toxic”; in the data set on Mus musculus [5], “Non-toxic”; in the data set with Mus musculus [6], “Non-toxic”. At Translocator protein, this molecule showed an IC50 of 2 µM.
For `COc1cccc(NCC(O)Cn2c3ccc(Br)cc3c3cc(Br)ccc32)n1` (configuration not stated), the outcome in the data set with Mus musculus [2] was Active.
Regarding `COc1cccc(NC[C@@H](F)Cn2c3ccc(Br)cc3c3cc(Br)ccc32)n1`, the result in the data set with Mus musculus [1] and in the data set with Mus musculus [7] was inactive. The same molecule registered an IC50 against Translocator protein of 0.68 µM.
For the molecule `OC(CNc1ccccc1)Cn1c2ccc(Br)cc2c2cc(Br)ccc21` (configuration not stated), the result in the data set with Mus musculus [2] was Active.
